In brackets after ≈: the same amount, converted by molar mass.
Assays:
[1] = Safety index = Ratio of lethal dose / suppressive dose value; type: toxicity; settings: for selectivity ratio: read-out: Safety index
Method in brief: (§1)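 Female BDF1 mice (6 weeks old) were immunized iv with 1 × 10^8 SRBC, then given the test compound's sodium salt in water per os on days 1–3. Serum was taken on day 7 and serially two-fold diluted in PBS with 5 × 10^-5 M 2-mercaptoethanol. 1% SRBC was added, plates were held 14 h at 25 °C, and hemagglutination titer was read visually. Lethal dose is the dose (mg/kg) at which one mouse died; index = lethal dose / dose giving 75% suppression.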

[2] = Lethal dose in rats.; type: toxicity; settings: rat, in vivo
[3] = Ratio of LD50 / ED50 value against adjuvant arthritis in rats.; type: functional
Method in brief: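 Female Lewis rats (7 weeks, 140–160 g) sensitized by subcutaneous injection into left hind paw of 0.05 mL liquid paraffin containing 0.5 mg Mycobacterium butyricum. Compound given orally as 0.6% suspension in arabic gum, five days a week from day 1 (12 days total). Uninjected paw volume measured by plethysmometer until day 17; inhibition versus vehicle control gives ED50; index is LD50/ED50.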

[4] = tested on: Mus musculus; experiment: secondary antibody response in mice at 2.5 mg/kg; type: functional
Method in brief: (§2)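 Female BDF1 mice (6 weeks old) immunized i.v. with 1 × 10^5 SRBC on days 0, 7 and 14; sodium salt in water given orally 5 days/week from day 0 (15 doses). Serum taken day 20; hemagglutination titer by serial two-fold dilution with 1% SRBC, 14 h at 25 °C, read visually; mean log2 titer ± SD.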

[5] = Compound dose causing lethality in mice; type: toxicity; settings: mouse, in vivo; method in brief: as §1
[6] = Inhibitory activity against LPS-stimulated B cell proliferation.; type: functional, cell-based, Mus musculus
Method in brief: (§3)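 Mouse spleen cells stimulated with mitogen, concanavalin A for T cells or lipopolysaccharide for B cells; inhibition of proliferative response measured, IC50 in ng/mL.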

[7] = tested on: Mus musculus; experiment: secondary antibody response in mice at 0.625 mg/kg; type: functional; method in brief: as §2
[8] = tested on: EL4; experiment: Inhibitory growth of EL4 thymoma cell line from C57BL/6 mice; type: functional, cell-based; settings: Mus musculus
Method in brief: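 EL4 thymoma cells (C57BL/6 origin), 4 × 10^4 per well, exposed to compound in DMSO at final 0–50 μg/mL for 1 day at 37 °C, 5% CO2, humidified air; proliferation then measured.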

[9] = species: Mus musculus; experiment: Compound dose suppressing antibody production by 75% in mice; type: functional
Method in brief: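 Female BDF1 mice (6 weeks old) immunized i.v. with 1 × 10^8 SRBC; sodium salt dissolved in water given orally days 1–3. Serum taken day 7; two-fold serial dilutions in PBS with 5 × 10^-5 M 2-mercaptoethanol mixed with 1% SRBC, 14 h at 25 °C; hemagglutination titer read visually. Dose giving 75% suppression, mg/kg.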

[10] = tested on: T-cell; experiment: Inhibitory activity against Con A-stimulated Tcell proliferation.; type: functional, cell-based, Mus musculus; method in brief: as §3
[11] = species: Rattus norvegicus; experiment: Effect on RA model was examined using adjuvant arthritis in rats.; type: functional
Method in brief: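 Female Lewis rats (7 weeks, 140–160 g) sensitized by s.c. injection into left hind paw of liquid paraffin containing 0.5 mg Mycobacterium butyricum. 0.6% suspension in arabic gum given orally 5 days/week from day 1 (12 doses). Uninjected paw volume measured by plethysmometer until day 17; ED50 from inhibition versus vehicle control.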

[12] = tested on: Mus musculus; experiment: secondary antibody response in mice at 1.25 mg/kg; type: functional; method in brief: as §2
[13] = tested on: T-cell; experiment: Inhibitory activity against Con A-stimulated T cell proliferation.; type: functional, cell-based; settings: Mus musculus; method in brief: as §3
[14] = Mus musculus, T-cell, read-out: IC50
[15] = Rattus norvegicus, read-out: ED50

SMILES	selectivity ratio [1]	LD50 ([2]; read-out: LD50)	Ratio [3]	Lethal dose [5]	IC50 [6]	IC50 [8]	Suppressive dose [9]	IC50 [10, 14]	ED50 [11, 15]	Safety index [1]	IC50 ([10]; t-cell)	further results
CCc1cc(C(=O)N[C@@H](CC(F)C(=O)O)C(=O)O)ccc1NCc1cnc2nc(N)nc(N)c2n1 (stereo in doubt; form 1)	160	20 mg/kg	25	100 mg/kg	9.7 ng/mL (≈ 0.0199 µM)	> 100 µM	1.25 mg/kg	3.8 ng/mL (≈ 0.00781 µM)	0.8 mg/kg			Log2 ([4]; 2.5 mg/kg): 3.2; Log2 ([7]; 0.625 mg/kg): 4.8; Log2 ([12]; 1.25 mg/kg): 3.8
Cc1cc(C(=O)N[C@@H](CC(F)C(=O)O)C(=O)O)ccc1NCc1cnc2nc(N)nc(N)c2n1 (stereo in doubt; form 1)	40			12.5 mg/kg	9.9 ng/mL (≈ 0.021 µM)	> 100 µM	0.31 mg/kg	7.8 ng/mL (≈ 0.0165 µM)				
CCCc1cc(C(=O)N[C@@H](CC(F)C(=O)O)C(=O)O)ccc1NCc1cnc2nc(N)nc(N)c2n1 (stereo in doubt; form 1)				200 mg/kg	22.2 ng/mL (≈ 0.0444 µM)	> 100 µM	10 mg/kg	5.3 ng/mL (≈ 0.0106 µM)		40		
Cc1cc(C(=O)N[C@@H](CC(F)C(=O)O)C(=O)O)sc1N(C)Cc1cnc2nc(N)nc(N)c2n1 (stereo in doubt; form 2)		46 mg/kg	57.5	150 mg/kg	5.1 ng/mL (≈ 0.0104 µM)		5 mg/kg		0.8 mg/kg	60	3.8 ng/mL (≈ 0.00772 µM)	
CN(Cc1cnc2nc(N)nc(N)c2n1)c1ccc(C(=O)N[C@@H](CCC(=O)O)C(=O)O)cc1 [METHOTREXATE]	64	0.82 mg/kg		40 mg/kg	12.5 ng/mL (≈ 0.0275 µM)	1.57 µM	0.625 mg/kg		0.058 mg/kg			Safety index [3]: 14.1; IC50 [13]: 6.1 ng/mL (≈ 0.0134 µM); Log2 [4]: 4; Log2 [7]: 5.4; Log2 [12]: 4.2
Nc1nc(N)c2nc(CNc3ccc(C(=O)N[C@@H](CC(F)C(=O)O)C(=O)O)cc3C(F)(F)F)cnc2n1 (stereo in doubt; 2vt)					19.5 ng/mL (≈ 0.037 µM)	> 100 µM	5 mg/kg				16.8 ng/mL (≈ 0.0319 µM)	
Cc1cc(C(=O)N[C@@H](CC(F)C(=O)O)C(=O)O)ccc1NCc1cnc2nc(N)nc(N)c2n1 (stereo in doubt; form 2)				100 mg/kg	16.5 ng/mL (≈ 0.0349 µM)		1.25 mg/kg			80	10.7 ng/mL (≈ 0.0226 µM)	
Cc1cc(C(=O)N[C@@H](CC(F)C(=O)O)C(=O)O)sc1N(C)Cc1cnc2nc(N)nc(N)c2n1 (stereo in doubt; form 1)				> 180 mg/kg	14.9 ng/mL (≈ 0.0303 µM)	> 100 µM	10 mg/kg			> 18	11.5 ng/mL (≈ 0.0234 µM)	
CCc1cc(C(=O)N[C@@H](CC(F)C(=O)O)C(=O)O)ccc1NCc1cnc2nc(N)nc(N)c2n1 (stereo in doubt; form 2)			12.2	150 mg/kg	9.2 ng/mL (≈ 0.0189 µM)		2.5 mg/kg			120	3.2 ng/mL (≈ 0.00658 µM)	LD50 [2]: 10.9 mg/kg; Log2 ([4]; 2.5 mg/kg): 4.6; Log2 ([7]; 0.625 mg/kg): 5.4; ED50 [11]: 0.89 mg/kg; Log2 ([12]; 1.25 mg/kg): 5.2
CN(Cc1cnc2nc(N)nc(N)c2n1)c1ccc(C(=O)N[C@@H](CC(F)C(=O)O)C(=O)O)cc1 (stereo in doubt; 2it)					61.5 ng/mL (≈ 0.13 µM)	> 100 µM	>400 mg/kg				64.6 ng/mL (≈ 0.137 µM)	
Nc1nc(N)c2nc(CNc3ccc(C(=O)N[C@@H](CC(F)C(=O)O)C(=O)O)cc3C(F)(F)F)cnc2n1 (stereo in doubt; 2ve)					14.3 ng/mL (≈ 0.0272 µM)						8 ng/mL (≈ 0.0152 µM)	
CN(Cc1cnc2nc(N)nc(N)c2n1)c1ccc(C(=O)N[C@@H](CC(F)C(=O)O)C(=O)O)cc1 (stereo in doubt; 2ie)	12			600 mg/kg	21 ng/mL (≈ 0.0445 µM)		50 mg/kg				25.9 ng/mL (≈ 0.0548 µM)	
Nc1nc(N)c2nc(CNc3ccc(C(=O)N[C@@H](CC(F)C(=O)O)C(=O)O)cc3F)cnc2n1 (stereo partly drawn)	160	29 mg/kg	46.8	200 mg/kg	22.7 ng/mL (≈ 0.0476 µM)	> 100 µM	1.25 mg/kg	9.4 ng/mL (≈ 0.0197 µM)	0.62 mg/kg			Log2 [4]: 5.2; Log2 [7]: 6.2; Log2 [12]: 6.8
Nc1nc(N)c2nc(CNc3ccc(C(=O)N[C@@H](CC(F)C(=O)O)C(=O)O)cc3Cl)cnc2n1 (stereo partly drawn)	100			80 mg/kg	11.8 ng/mL (≈ 0.0239 µM)	> 100 µM	0.8 mg/kg	4.3 ng/mL (≈ 0.00872 µM)				
Nc1nc(N)c2nc(CNc3ccc(C(=O)N[C@@H](CC(F)C(=O)O)C(=O)O)cc3Br)cnc2n1 (stereo partly drawn)	> 80	20 mg/kg	46.5	> 200 mg/kg	8.2 ng/mL (≈ 0.0153 µM)	> 100 µM	5 mg/kg	2.1 ng/mL (≈ 0.00391 µM)	0.43 mg/kg			

Source: ChEMBL document CHEMBL1130178, “Synthesis and evaluation of novel fluorinated methotrexate derivatives for application to rheumatoid arthritis treatment” (J Med Chem, 1997)
